Assay: Nonsink release testing in MFDS
Format: physicochemical
In short: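 Nanoparticle or bulk crystalline suspensions (nanoparticles at about 6 mg/mL solids, various drug loadings) diluted to 40 μgA/mL in MFDS. MFDS: 7.3 mM NaTC, 1.4 mM POPC, phosphate/NaCl, pH 6.5, 290 mOsm. Stirred at 60 rpm. Duplicate aliquots per time point spun through 100-kDa MWCO filters, 12,000 rpm, 5 min. Free drug is dissolved plus micellar; split estimated from micelle partition coefficient and micelle volume fraction.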

Cc1ccc(-c2cc(C(F)(F)F)nn2-c2ccc(S(N)(=O)=O)cc2)cc1 [celecoxib]
equilibrium partition coefficient into bile-salt micelles (MFDS): approximately 1,000
maximum concentration in MFDS (dissolved plus in bile-salt micelles) (MFDS pH 6.5, dose 40 μgA/mL): 16 µg/mL
time to reach maximum concentration in MFDS (MFDS, 40 μgA/mL): at least 1 h
concentration of celecoxib in bile-salt micelles (MFDS, equilibrium): about 13.5 μg/mL
dissolved celecoxib concentration at equilibrium (MFDS, from micelle partition coefficient and 0.5% micelle volume): approximately 2.5 μg/mL

Source: article PMC3264876 (Pharmaceutical Research, 2011)
